Measured values reported in ChEMBL document CHEMBL4190216, “Asymmetric 1,5-diarylpenta-1,4-dien-3-ones: Antiproliferative activity in prostate epithelial cell models and pharmacokinetic studies” (Eur J Med Chem, 2017).

How the values were obtained:
[1] = Cmax in Sprague-Dawley rat at 10 mg/kg administered via oral gavage by HPLC-MS/MS analysis; type: ADME, organism-based; design: dose 10 mg/kg, route oral; details: in vivo
PC-3 [2] = experiment: Potency index, ratio of curcumin IC50 to test compound IC50 for human PC3 cells; type: functional
PC-3 [3] = experiment: Induction of apoptosis in human PC3 cells assessed as viable cells at 20 uM after 16 hrs by F2N12S/CYTOX AADvanced double staining-based flow cytometric method (reference value: 95%); type: functional; details: PC-3, 16 h, read-out: Activity
CWR22R = experiment: Antiproliferative activity against human 22Rv1 cells expressing androgen receptor splice variants assessed as decrease in cell viability after 5 days by trypan blue exclusion assay; type: functional, cell-based; details: 22Rv1, 120 h
PC-3 [4] = experiment: Cell cycle arrest in human PC3 cells assessed as accumulation at G0/G1 phase at 5 uM after 16 hrs by propidium iodide staining-based flow cytometric method (reference value: 51 to 52%); type: functional
PC-3 [5] = experiment: Induction of apoptosis in human PC3 cells assessed as early apoptotic cells at 20 uM after 16 hrs by F2N12S/CYTOX AADvanced double staining-based flow cytometric method (reference value: 2%); type: functional
PC-3 [6] = experiment: Cell cycle arrest in human PC3 cells assessed as accumulation at G2 phase at 5 uM after 16 hrs by propidium iodide staining-based flow cytometric method (reference value: 25 to 28%); type: functional
[7] = Plasma concentration in Sprague-Dawley rat at 10 mg/kg administered via oral gavage measured at 3 hrs by HPLC-MS/MS analysis; type: ADME, organism-based
[8] = Retention time of the compound; type: physicochemical
[9] = Tmax in Sprague-Dawley rat at 10 mg/kg administered via oral gavage by HPLC-MS/MS analysis; type: ADME, organism-based; details: in vivo
PC-3 [10] = experiment: Induction of apoptosis in human PC3 cells assessed as late apoptotic/necrotic cells at 10 uM after 16 hrs by F2N12S/CYTOX AADvanced double staining-based flow cytometric method (reference value: 3%); type: functional
PC-3 [11] = experiment: Induction of apoptosis in human PC3 cells assessed as early apoptotic cells at 10 uM after 16 hrs by F2N12S/CYTOX AADvanced double staining-based flow cytometric method (reference value: 2%); type: functional
PC-3 [12] = experiment: Antiproliferative activity against human PC3 cells assessed as decrease in cell viability after 3 days by WST assay; type: functional, cell-based; details: PC-3, 72 h
Outline: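 Cells were seeded at 3,200 per well. PC-3 and LNCaP were grown in RPMI-1640 and DU-145 in EMEM, each with 10% FBS and 1% penicillin/streptomycin, at 37 °C and 5% CO2. Cells were exposed for 3 days to at least five concentrations, with DMSO as vehicle control. WST-1 reagent was then added for 3 h at 37 °C and absorbance read at 430 nm. IC50 came from linear inhibition, averaged over triplicates.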

LNCaP = experiment: Potency index, ratio of curcumin IC50 to test compound IC50 for human LNCAP cells; type: functional
PC-3 [13] = experiment: Induction of apoptosis in human PC3 cells assessed as late apoptotic/necrotic cells at 40 uM after 16 hrs by F2N12S/CYTOX AADvanced double staining-based flow cytometric method (reference value: 3%); type: functional
PC-3 [14] = experiment: Induction of apoptosis in human PC3 cells assessed as viable cells at 5 uM after 16 hrs by F2N12S/CYTOX AADvanced double staining-based flow cytometric method (reference value: 95%); type: functional; details: PC-3, 16 h, read-out: Activity
[15] = AUC in Sprague-Dawley rat at 10 mg/kg administered via oral gavage by HPLC-MS/MS analysis; type: ADME, organism-based; details: in vivo

SMILES: CCC(C)n1ccnc1/C=C/C(=O)/C=C/c1sc(C)nc1C(F)(F)F (configuration not stated)
- Cmax [1]: 5.27 µM
- Ratio IC50 (PC-3 [2]): 110
- viability at 20 µM (PC-3 [3]): 51%
- IC50 (CWR22R): 850 nM
- Activity (PC-3 [4]): 68%
- Activity (PC-3 [5]): 26%
- Activity (PC-3 [6]): 18%
- concentration at 3 h [7]: 672 ng/mL
- Retention_time [8]: 4.35 min
- Tmax [9]: 6 h
- Activity (PC-3 [10]): 37%
- Activity (PC-3 [11]): 14%
- IC50 (PC-3 [12]): 230 nM
- Ratio IC50 (LNCaP): 62
- Activity (PC-3 [13]): 53%
- viability at 5 µM (PC-3 [14]): 50%
- AUC [15]: 24700 ng·h/mL
